Measurements from ChEMBL document CHEMBL1124444, “Hydroxyacetophenone-derived antagonists of the peptidoleukotrienes” (1989).

Each compound was assayed against T1, Cysteinyl leukotriene receptor 1 (Cavia porcellus) (UniProt Q2NNR5) (assay: Dissociation constant (KB) […] was evaluated in vitro in isolated guinea pig tracheal strips). Conditions: not given.
T1 sequence (whole entry): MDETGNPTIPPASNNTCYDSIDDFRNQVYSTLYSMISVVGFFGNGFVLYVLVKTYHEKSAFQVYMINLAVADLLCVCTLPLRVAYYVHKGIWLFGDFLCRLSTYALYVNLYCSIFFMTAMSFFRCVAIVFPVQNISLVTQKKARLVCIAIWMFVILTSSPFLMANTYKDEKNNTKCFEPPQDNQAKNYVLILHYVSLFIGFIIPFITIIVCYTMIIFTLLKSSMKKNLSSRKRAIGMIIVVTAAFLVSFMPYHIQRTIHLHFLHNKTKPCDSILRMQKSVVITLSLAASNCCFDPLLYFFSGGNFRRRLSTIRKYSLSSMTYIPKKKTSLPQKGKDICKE

SMILES | Kb
COc1cc(C(=O)O)ccc1COc1ccc(C(C)=O)c(O)c1C | 850 nM

Species: Cavia porcellus
Assay: Percent inhibition of the leukotriene E4 (LTE4)-induced contraction of guinea pig tracheal spirals at 10 uM concentration
Format: functional
Conditions: Trachea
Summary of the method: (§1)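 Guinea pig tracheal spirals were split into paired sections in 10 mL baths of modified Krebs at 37 °C, gassed with 95% O₂/5% CO₂, under 2 g resting tension. After 60 min equilibration (washes every 15 min), reproducible contractions to 8 nM LTD₄ or 8 nM LTE₄ were obtained. Compound was added for 10 min, then agonist challenge repeated; percent inhibition is relative to the vehicle-treated paired section.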

SMILES | inhibition at 10 µM
CC/N=C(/NCC)NCCCC[C@@H](NC(=O)[C@H](Cc1ccc(O)cc1)NC(=O)[C@H](CO)NC(=O)[C@@H](Cc1c[nH]c2ccccc12)NC(=O)[C@@H](Cc1ccc(Cl)cc1)NC(=O)[C@@H](Cc1ccc(Cl)cc1)NC(C)=O)C(=O)N[C@@H](CC(C)C)C(=O)N[C@@H](CCCN=C(N)N)C(=O)N1CCC[C@H]1C(=O)N[C@H](C)C(N)=O | 40%
CCCc1c(NCc2ccc(C(=O)O)cc2OC)ccc(C(C)=O)c1O | 73%
COc1cc(C(=O)O)ccc1COc1ccc(C(C)=O)c(O)c1C/C=C/c1ccccc1 | 32%
CCCc1c(OCc2ccc(C(=O)O)cc2OC)ccc(C(C)=O)c1OCc1ccc(OC)cc1 | 25%
COc1cc(C(=O)O)ccc1CN(Cc1ccccc1)c1ccc(C(C)=O)c(O)c1 | 36%
COc1cc(C(=O)O)ccc1COc1ccc(C(C)=O)c(OCc2ccccc2)c1 | 24%
CCCc1c(N(Cc2ccc(C(=O)O)cc2OC)C(=O)c2ccccc2)ccc(C(C)=O)c1O | 12%
COc1cc(C(=O)O)ccc1COc1ccc(C(C)=O)c(O)c1CCCC(C)=O | 21%
CCCNc1c(C(C)=O)ccc(OCc2ccc(C(=O)O)cc2OC)c1CCC | 61%
CCCCCCOc1c(C(C)=O)ccc(OCc2ccc(C(=O)O)cc2OC)c1CCC | 22%
CCCc1cc2ccccc2cc1OCc1ccc(C(=O)O)cc1OC | 51%
C=CCc1c(OCc2ccc(C(=O)O)cc2OC)ccc(C(C)=O)c1O | 100%
CCCc1c(OCc2ccc(C(=O)O)cc2OC)ccc(C(=O)NC)c1O | 50%
CCCc1c(OCc2ccc(C(=O)O)cc2OC)ccc2c(/C=C/c3ccccc3)cc(=O)oc12 | 7%
C/C=C\c1cc(=O)oc2c(CCC)c(OCc3ccc(C(=O)O)cc3OC)ccc12 | 23%
C/C=C/c1cc(=O)oc2c(CCC)c(OCc3ccc(C(=O)O)cc3OC)ccc12 | 21%

Species: Cavia porcellus
Assay: Percent inhibition of the leukotriene E4 (LTE4)-induced contraction of guinea pig tracheal spirals at 10 uM concentration; NS means data was not statistically significant.
Format: functional
Conditions: Trachea
Summary of the method: as §1

SMILES | inhibition
CCCc1c(OCc2ccc(C(=O)O)cc2OC)ccc(C(C)=O)c1NC(C)=O | Not statistically significant
CCCc1c(O)cccc1OCc1ccc(C(=O)O)cc1OC | Not statistically significant
CCCN(C(=O)c1ccc(C(=O)O)cc1)c1ccc(C(C)=O)c(O)c1 | Not statistically significant
CCCCOC(=O)c1ccc(OCc2ccc(C(=O)O)cc2OC)c(CCC)c1O | Not statistically significant
CCCc1c(OCc2ccc(C(=O)NS(=O)(=O)c3ccccc3)cc2OC)ccc(C(C)=O)c1O | Not statistically significant
CCCc1c(OCc2ccc(C(=O)O)cc2OC)ccc2c1C(=O)c1ccccc1-2 | Not statistically significant
C=CCc1c(OCc2ccc(C(=O)O)cc2OC)cc2oc(-c3ccccc3)cc(=O)c2c1O | Not statistically significant
CCCc1c(OCc2ccc(/C=C/C(=O)Nc3nn[nH]n3)cc2)ccc(C(C)=O)c1O | Not statistically significant
CCCc1cc2c(cc1OCc1ccc(C(=O)O)cc1OC)C(=O)c1ccccc1-2 | Not statistically significant
CCCc1c(OCc2ccc(C(=O)O)cc2OC)ccc(-c2ccc3ccccc3n2)c1O | Not statistically significant
COc1cc(C(=O)O)ccc1COc1cc(O)c2c(=O)ccn(C)c2c1 | Not statistically significant
CCCc1c(OCc2cccc(NS(=O)(=O)c3ccccc3)c2)ccc(C(C)=O)c1O | Not statistically significant
CCCCCCOc1cc(OCc2ccc(C(=O)O)cc2OC)ccc1C(C)=O | Not statistically significant
COc1cc(C(=O)O)ccc1CNc1ccc(C(C)=O)c(O)c1 | Not statistically significant
CCCc1c(OCc2ccc(C(=O)O)cc2OC)cc2oc(-c3ccccc3)cc(=O)c2c1O | Not statistically significant
CCCc1c(OCc2ccc(C(=O)O)cc2OC)ccc(C(C)=O)c1NC(=O)c1ccccc1 | Not statistically significant

The compounds below were run on Cavia porcellus (assay: Compound (50 mg/kg, intraperitoneally) was tested in spontaneously breathing, conscious guinea pigs challenged with aerosolized LTD4 (60-min pretreatment)). Conditions: not given.
Format: functional

SMILES | Protection
CCCc1c(OCc2ccc(C(=O)O)cc2OC)ccc(C(=O)NC)c1O | 33%
COc1cc(C(=O)O)ccc1COc1ccc(C(C)=O)c(O)c1C | 17%

Species: Cavia porcellus
Assay: Percent inhibition of the leukotriene D4 (LTD4)-induced contraction of guinea pig tracheal spirals at 50 uM concentration
Format: functional
Conditions: Trachea
Summary of the method: as §1

SMILES | inhibition at 50 µM
CCCCCC(=O)c1ccc(OCc2ccc(C(=O)O)cc2OC)c(CCC)c1O | 20%
CCCc1ccccc1OCc1ccc(C(=O)O)cc1OC | 81%
CCCCCCNC(=O)c1ccc(OCc2ccc(C(=O)O)cc2OC)c(CCC)c1O | 27%
CCCc1c(OCc2ccc(C(=O)O)cc2OC)ccc(C(=O)N2CCCC2)c1O | 90%
CCCc1c(OCC(O)CSCC(=O)O)ccc(C(C)=O)c1O (configuration not stated) | 44%
CCCc1c(OCc2ccc(C(=O)O)cc2OC)ccc(C(=O)c2ccccc2)c1O | 20%

Species: Cavia porcellus
Assay: Inhibition of the leukotriene D4 (LTD4)-induced contraction of guinea pig tracheal spirals at 10 uM concentration
Format: functional
Conditions: Trachea
Summary of the method: as §1

SMILES | inhibition at 10 µM
CCCc1c(OCCCSCCC(=O)O)ccc(C(C)=O)c1O | 50%
CCCc1c(OCCCCSCCC(=O)O)ccc(C(C)=O)c1O | 74%
CCCc1c(OCc2ccc(C(=O)O)cc2)ccc(C(C)=O)c1O | 100%
CCCc1ccccc1OCc1ccc(C(=O)O)cc1OC | 25%
CCCc1c(OCc2ccc(C(=O)O)cc2)ccc(C(=O)C(F)(F)F)c1O | 36%
CCCc1c(OC(c2ccccc2)c2ccc(C(=O)O)cc2)ccc(C(C)=O)c1O (configuration not stated) | 16%
CCCc1c(OCc2ccc(C(=O)O)cc2OC)ccc(C(=O)Nc2ccccc2)c1O | 25%
CCCc1c(OCCCCC(=O)O)ccc(C(C)=O)c1O | 18%
CCCc1cc(C(C)=O)ccc1OCc1ccc(C(=O)O)cc1OC | 67%
CCCc1c(OCc2ccc(C(=O)O)cc2OC)ccc(C(=O)N2CCCC2)c1O | 37%
CCCc1cc(C(C)O)ccc1OCc1ccc(C(=O)O)cc1OC (configuration not stated) | 44%
CCCc1c(OCC(O)CSCC(=O)O)ccc(C(C)=O)c1O (configuration not stated) | 19%
CCCc1c(OCC(=O)c2ccc(C(=O)O)cc2)ccc(C(C)=O)c1O | 66%
CCCc1c(OCc2cc(Br)c(C(=O)O)cc2OC)ccc(C(C)=O)c1O | 43%
CCCc1c(OCc2cccc(NS(C)(=O)=O)c2)ccc(C(C)=O)c1O | 26%
CCCc1c(OCCCCCC(=O)O)ccc(C(C)=O)c1O | 52%
CCCc1c(OCc2ccc(/C=C/c3nn[nH]n3)cc2)ccc(C(C)=O)c1O | 44%
CCCc1c(OCc2cccc(N)c2)ccc(C(C)=O)c1O | 39%
CCCc1c(OCCCS(=O)(=O)CC(=O)O)ccc(C(C)=O)c1O | 34%
CCCc1c(OCc2ccc(C(=O)OC)cc2OCCCn2cnnn2)ccc(C(C)=O)c1O | 75%
CCCc1c(OCc2ccc(C(=O)O)cc2OCC)ccc(C(C)=O)c1O | 83%
COc1cc(C(=O)O)ccc1COc1ccc(C(C)=O)c(O)c1C | 73%
CCCc1c(OCc2ccc(OCCCc3nnn[nH]3)cc2)ccc(C(C)=O)c1O | 56%
CCCc1c(OCc2ccc(C(=O)NO)cc2OC)ccc(C(C)=O)c1O | 65%
CCCc1c(OCc2ccc(C(=O)NS(C)(=O)=O)cc2OC)ccc(C(C)=O)c1O | 97%
CCCCCCNc1cc(OCc2ccc(C(=O)O)cc2OC)ccc1C(C)=O | 11%
CCCc1c(OCc2ccc(C(=O)O)cc2OC)ccc2c(=O)ccoc12 | 44%
CCCc1c(OCc2ccc(C(=O)O)cc2[N+](=O)[O-])ccc(C(C)=O)c1O | 93%
CCCc1c(OCCCCSCC(=O)O)ccc(C(C)=O)c1O | 75%

Species: Cavia porcellus
Assay: Percent inhibition of the leukotriene D4 (LTD4)-induced contraction of guinea pig tracheal spirals at 3.3 uM concentration
Format: functional
Conditions: Trachea, in the assay text read “leukotriene E4 (LTE4)” for “leukotriene D4 (LTD4)”
Summary of the method: as §1

SMILES | inhibition at 3.3 µM
CCCc1c(OCc2ccc(C(=O)O)cc2OCCCC#N)ccc(C(C)=O)c1O | 78%
CCCc1c(OCc2ccc(-c3nn[nH]n3)c(Br)c2)ccc(C(C)=O)c1O | 66%
CCCc1c(OCc2ccc(C(=O)NS(C)(=O)=O)cc2OC)ccc(C(C)=O)c1O | 37%
CCCc1c(OCc2ccc(C(=O)O)cc2OCCCn2cnnn2)ccc(C(C)=O)c1O | 87%
CCCc1c(OCc2cccc(NC(=O)CCC(=O)O)c2)ccc(C(C)=O)c1O | 62%
CCCc1c(OCc2ccc(-c3nn[nH]n3)cc2)ccc(C(C)=O)c1O | 76%

Species: Cavia porcellus
Assay: Percent inhibition of the leukotriene D4 (LTD4)-induced contraction of guinea pig tracheal spirals at 4 uM concentration
Format: functional
Conditions: Trachea
Summary of the method: as §1

SMILES | inhibition at 4 µM
CCCc1c(OCc2ccc(OC)c(/C=C/C(=O)O)c2)ccc(C(C)=O)c1O | 63%
CCCc1c(OCc2ccc(/C=C/C(=O)O)c(OC)c2)ccc(C(C)=O)c1O | 66%
CCCc1c(OCc2ccc(C(=O)O)cc2)ccc(C(C)=O)c1O | 36%
COc1cc(C(=O)O)ccc1COc1ccc(C(C)=O)c(O)c1C | 33%
CCCc1c(OCc2ccc(C(=O)O)cc2[N+](=O)[O-])ccc(C(C)=O)c1O | 57%

Species: Cavia porcellus
Assay: Percent inhibition of the leukotriene E4 (LTE4)-induced contraction of guinea pig tracheal spirals at 1 uM concentration
Conditions: Trachea

SMILES | inhibition at 1 µM
CCCc1c(OCc2ccc(NC(=O)c3ccccc3C(=O)O)cc2)ccc(C(C)=O)c1O | 49%

Species: Cavia porcellus
Assay: Percent inhibition of the leukotriene E4 (LTE4)-induced contraction of guinea pig tracheal spirals at 10 uM concentration; NS means data was not statistically significant
Conditions: Trachea

SMILES | inhibition
CCCc1c(N(Cc2ccc(C(=O)O)cc2OC)C(C)=O)ccc(C(C)=O)c1O | Not statistically significant
CCCc1c(OCc2ccccc2-c2nn[nH]n2)ccc(C(C)=O)c1O | Not statistically significant
CCCc1c(NC(=O)c2ccc(C(=O)O)cc2OC)ccc(C(C)=O)c1O | Not statistically significant
CCCC(=O)N(Cc1ccc(C(=O)O)cc1OC)c1ccc(C(C)=O)c(O)c1 | Not statistically significant
CCCc1c(OCc2ccc(C(=O)O)cc2OC)ccc(C(=O)c2ccccc2)c1O | Not statistically significant
